Results pooled from the literature.
Each line is one published result; the experiments were not run side by side.
Cell line: Calu-3
Read-out: cell growth or viability

For `CC(C)[C@H](NC(=O)c1ccccc1NC(=O)c1ccccc1)C(=O)N[C@H](CO)C(C)C`, the CC50 was greater than 250 µM (MTT; 48 h).
For `CN(C)C(=O)COC(=O)Cc1ccc(OC(=O)c2ccc(NC(=N)N)cc2)cc1`, the CC50 was greater than 200 µM (ATP luminescence).
`COc1cc2ncnc(Nc3ccc(F)c(Cl)c3)c2cc1OCCCN1CCOCC1` has a CC50 of greater than 60 µM (resazurin).
The CC50 of `CCC(CC)COC(=O)[C@H](C)N[P@](=O)(OC[C@H]1O[C@@](C#N)(c2ccc3c(N)ncnn23)[C@H](O)[C@@H]1O)Oc1ccccc1` is reported as no less than 250 µM (MTT; 48 h).
With `COc1cc(Nc2ccnc3ccc(Br)cc23)cc(OC)c1OC` the CC50 was greater than 60 µM (resazurin).
`O=C(Nc1ccc2c(c1)OCO2)c1nnc(C(=O)N2CCCC(C(=O)NCc3ccccc3)C2)s1` (centres unmarked) gave a CC50 of 151 µM (MTT; 48 h).
With `O=C1Nc2cc(C(F)(F)F)ccc2Oc2ccsc21` the CC50 was greater than 100 µM (MTT; 72 h).
With `O=C(NCc1ccc(F)cc1)c1cccc(Nc2ccc(-c3ccccc3)nn2)c1` the CC50 was greater than 100 µM (MTS; 48 h).
`CCS(=O)(=O)N1CC(CC#N)(n2cc(-c3ncnc4[nH]ccc34)cn2)C1` has a CC50 of greater than 60 µM (resazurin).
The CC50 of `CCOC(=O)c1c(NCc2ccc(SC)cc2)c2cccc(C)c2[nH]c1=O` is reported as greater than 100 µM (MTS; 48 h).
`CN1C(=O)c2ccccc2[S+]([O-])c2cc([N+](=O)[O-])ccc2S1(=O)=O` (centres unmarked) has a CC50 of greater than 100 µM (MTT; 72 h).
